Measurements: ChEMBL document CHEMBL1240400, “Comparative in vitro activities of nemonoxacin (TG-873870), a novel nonfluorinated quinolone, and other quinolones against clinical isolates” (2010)
Converted amounts (≈) assume the structure as drawn.

Legend:
Type in all cases: functional
[1] = system: Proteus mirabilis; test: Antibacterial activity against Proteus mirabilis by broth dilution method
[2] = system: Pseudomonas aeruginosa; test: Antibacterial activity against Pseudomonas aeruginosa by broth dilution method
[3] = system: Citrobacter freundii; test: Antibacterial activity against Citrobacter freundii by broth dilution method
In short: (§1)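 Broth microdilution per CLSI in panels spanning a dilution range of each agent. Cation-adjusted Mueller-Hinton broth, final inoculum 5 × 10^5 CFU/ml from a 0.5 McFarland suspension. Incubated overnight at 35°C in ambient air, with quality control strains in each run. MIC reported; values at or below the lowest concentration tested are given as that concentration.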

[4] = system: Acinetobacter baumannii; test: Antibacterial activity against Acinetobacter baumannii by broth dilution method; in short: as §1
[5] = system: Haemophilus influenzae; test: Antibacterial activity against Haemophilus influenzae by broth dilution method
In short: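 Broth microdilution per CLSI using Haemophilus Test Medium broth, seeded from a 0.5 McFarland suspension. Incubated overnight at 35°C in ambient air, with quality control strains in each run. MIC read against a tested dilution range; values at the low limit are given as the lowest concentration.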

[6] = system: Escherichia coli; test: Antibacterial activity against ciprofloxacin susceptible Escherichia coli by broth dilution method; in short: as §1
[7] = system: Klebsiella pneumoniae; test: Antibacterial activity against Klebsiella pneumoniae by broth dilution method; in short: as §1
[8] = system: Enterobacter cloacae; test: Antibacterial activity against Enterobacter cloacae by broth dilution method
[9] = system: Streptococcus pneumoniae; test: Antibacterial activity against Levofloxacin susceptible Streptococcus pneumoniae by broth dilution method
In short: (§2)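 Streptococcus pneumoniae clinical isolates tested by CLSI broth microdilution. A 0.5 McFarland suspension was diluted into Mueller-Hinton broth with 3% lysed horse blood, then tested against serial drug dilutions. Plates were incubated overnight at 35°C in ambient air, and the MIC was read as the lowest inhibitory concentration. Quality control strains were included in each run.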

[10] = system: Staphylococcus aureus; test: Antibacterial activity against methicillin susceptible Staphylococcus aureus by broth dilution method
[11] = system: Staphylococcus aureus; test: Antibacterial activity against ciprofloxacin and methicillin resistant Staphylococcus aureus by broth dilution method
In short: (§3)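 Clinical isolates tested by CLSI broth microdilution in panels holding serial twofold drug dilutions in cation-adjusted Mueller-Hinton broth. Final inoculum 5 × 10^5 CFU/ml was made from a 0.5 McFarland suspension. Plates were incubated overnight at 35°C in ambient air, and the MIC was read as the lowest concentration inhibiting growth. Quality control strains were included in each run.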

[12] = system: Escherichia coli; test: Antibacterial activity against ciprofloxacin resistant Escherichia coli by broth dilution method; in short: as §3
[13] = system: Streptococcus pyogenes; test: Antibacterial activity against Streptococcus pyogenes by broth dilution method
In short: (§4)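 Streptococci were tested by CLSI broth microdilution in Mueller-Hinton broth with 3% lysed horse blood, seeded from a 0.5 McFarland suspension. Incubated overnight at 35°C in ambient air, with quality control strains in each run. MIC taken over a per-agent dilution range.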

[14] = system: Streptococcus pneumoniae; test: Antibacterial activity against Levofloxacin resistant Streptococcus pneumoniae by broth dilution method; in short: as §2
[15] = system: Streptococcus agalactiae; test: Antibacterial activity against Streptococcus agalactiae by broth dilution method; in short: as §4
[16] = system: Staphylococcus aureus; test: Antibacterial activity against ciprofloxacin susceptible and methicillin resistant Staphylococcus aureus by broth dilution method; in short: as §3
[17] = system: Staphylococcus epidermidis; test: Antibacterial activity against methicillin resistant coagulase negative Staphylococcus epidermidis by broth dilution method
[18] = system: Streptococcus viridans; test: Antibacterial activity against Streptococcus viridans by broth dilution method; in short: as §4
[19] = system: Staphylococcus; test: Antibacterial activity against methicillin resistant coagulase negative Staphylococcus by broth dilution method
[20] = system: Neisseria gonorrhoeae; test: Antibacterial activity against ciprofloxacin resistant Neisseria gonorrhoeae isolates by broth dilution method
In short: (§5)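 Neisseria gonorrhoeae clinical isolates tested by CLSI broth microdilution in Mueller-Hinton broth with 3% lysed horse blood, inoculated from a 0.5 McFarland suspension. Plates were incubated overnight at 35°C in 5% CO2, and the MIC was read as the lowest inhibitory concentration. Quality control strains were included in each run.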

[21] = system: Neisseria gonorrhoeae; test: Antibacterial activity against levofloxacin resistant Neisseria gonorrhoeae isolates by broth dilution method; in short: as §5
[22] = system: Neisseria gonorrhoeae; test: Antibacterial activity against moxifloxacin resistant Neisseria gonorrhoeae isolates by broth dilution method; in short: as §5

| SMILES | MIC50 [1] [µg/mL] | MIC90 [1] [µg/mL] | MIC50 [2] [µg/mL] | MIC90 [2] [µg/mL] | MIC50 [3] [µg/mL] | MIC90 [3] [µg/mL] | MIC50 [4] [µg/mL] | MIC90 [4] [µg/mL] | MIC50 [5] [µg/mL] | MIC90 [5] [µg/mL] | MIC50 [6] [µg/mL] | MIC90 [6] [µg/mL] | MIC50 [7] [µg/mL] | MIC90 [7] [µg/mL] | MIC50 [8] [µg/mL] | MIC90 [8] [µg/mL] | MIC50 [12] [µg/mL] | MIC90 [12] [µg/mL] | MIC50 [13] [µg/mL] | MIC90 [13] [µg/mL] | other results |
| --- | --- | --- | --- | --- | --- | --- | --- | --- | --- | --- | --- | --- | --- | --- | --- | --- | --- | --- | --- | --- | --- |
| CO/N=C(\C(=O)N[C@@H]1C(=O)N2C(C(=O)[O-])=C(C[N+]3(C)CCCC3)CS[C@H]12)c1csc(N)n1 | ≤ 0.06 | 8 (≈ 16.6 µM) | > 8 | > 8 | ≤ 0.06 | > 8 | > 8 | > 8 | 0.25 (≈ 0.52 µM) | 0.5 (≈ 1.04 µM) |  |  |  |  |  |  |  |  |  |  |  |
| CC(C)(O/N=C(\C(=O)N[C@@H]1C(=O)N2C(C(=O)[O-])=C(C[n+]3ccccc3)CS[C@H]12)c1csc(N)n1)C(=O)O [CEFTAZIDIME] | ≤ 1 | ≤ 1 | 32 (≈ 58.5 µM) | > 128 | ≤ 1 | 64 (≈ 117 µM) | 64 (≈ 117 µM) | > 128 | ≤ 1 | ≤ 1 | 1 (≈ 1.83 µM) | 16 (≈ 29.3 µM) | 16 (≈ 29.3 µM) | > 128 | 128 (≈ 234 µM) | > 128 |  |  |  |  | MIC [6]: 1 µg/mL (≈ 1.83 µM); MIC [5]: ≤ 1 µg/mL |
| CO/N=C(\C(=O)N[C@@H]1C(=O)N2C(C(=O)O)=C(CSc3nc(=O)c(O)nn3C)CS[C@H]12)c1csc(N)n1 [CEFTRIAXONE] | ≤ 0.03 | > 8 | > 8 | > 8 | 0.25 (≈ 0.451 µM) | > 8 | > 8 | > 8 | ≤ 0.03 | ≤ 0.03 | 0.06 (≈ 0.108 µM) | > 8 | > 8 | > 8 | > 8 | > 8 | > 8 | 64 (≈ 115 µM) | ≤ 0.06 | ≤ 0.06 | MIC [2]: > 8 µg/mL; MIC50 [9]: 1 µg/mL (≈ 1.8 µM); MIC90 [9]: 2 µg/mL (≈ 3.61 µM); MIC50 [10]: 4 µg/mL (≈ 7.21 µM); MIC90 [10]: 4 µg/mL (≈ 7.21 µM); MIC50 [11]: > 8 µg/mL; MIC90 [11]: > 8 µg/mL; MIC [13]: ≤ 0.06 µg/mL; MIC50 [14]: 1 µg/mL (≈ 1.8 µM); MIC90 [14]: 2 µg/mL (≈ 3.61 µM); MIC50 [15]: ≤ 0.06 µg/mL; MIC90 [15]: 0.12 µg/mL (≈ 0.216 µM); MIC50 [16]: > 8 µg/mL; MIC90 [16]: > 8 µg/mL; MIC50 [17]: > 8 µg/mL; MIC90 [17]: > 8 µg/mL; MIC50 [18]: 0.25 µg/mL (≈ 0.451 µM); MIC90 [18]: 0.5 µg/mL (≈ 0.902 µM); MIC50 [19]: > 8 µg/mL; MIC90 [19]: > 8 µg/mL |
| O=C(O)c1cn(C2CC2)c2cc(N3CCNCC3)c(F)cc2c1=O [CIPROFLOXACIN] | 2 (≈ 6.04 µM) | > 16 | 4 (≈ 12.1 µM) | > 16 | ≤ 0.06 | 2 (≈ 6.04 µM) | 4 (≈ 12.1 µM) | > 16 | 0.25 (≈ 0.754 µM) | 16 (≈ 48.3 µM) | 0.25 (≈ 0.754 µM) | 1 (≈ 3.02 µM) | 4 (≈ 12.1 µM) | > 16 |  |  | > 16 | > 16 | 1 (≈ 3.02 µM) | 4 (≈ 12.1 µM) | MIC [20]: 2 µg/mL (≈ 6.04 µM); MIC [21]: 1 µg/mL (≈ 3.02 µM); MIC [22]: 0.5 µg/mL (≈ 1.51 µM); MIC50 [14]: > 16 µg/mL; MIC90 [14]: > 16 µg/mL; MIC50 [17]: 0.5 µg/mL (≈ 1.51 µM); MIC90 [17]: > 16 µg/mL; MIC50 [18]: 1 µg/mL (≈ 3.02 µM); MIC90 [18]: 4 µg/mL (≈ 12.1 µM); MIC50 [19]: 0.5 µg/mL (≈ 1.51 µM); MIC90 [19]: > 16 µg/mL |
| C[C@@H](O)[C@H]1C(=O)N2C(C(=O)O)=C(SCCNC=N)C[C@H]12 [IMIPENEM ANHYDROUS] | 2 (≈ 6.68 µM) | 8 (≈ 26.7 µM) |  |  | 1 (≈ 3.34 µM) | 2 (≈ 6.68 µM) | 2 (≈ 6.68 µM) | > 32 | 1 (≈ 3.34 µM) | 4 (≈ 13.4 µM) |  |  | 0.5 (≈ 1.67 µM) | 4 (≈ 13.4 µM) | 1 (≈ 3.34 µM) | 4 (≈ 13.4 µM) |  |  |  |  |  |
